Sampled rows, rich in hits. Any-hit rate of the full collection: about 1.3%.
HCV core dimer – blocks dimerization of HCV core protein. inhibition, % at 5 µM. 300,000 compounds, 0.33% hits. TR-FRET GST/Flag-core106 dimerization, 1536-well. AID 1899;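 active = inhibition above the mean of all tested compounds plus 3 SD, set per screening campaign, cut at about 45% in these data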
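Assay system: GST-tagged and Flag-tagged HCV core protein residues 1-106 / Times: compound-protein-antibody incubation 4 h at 22.5 °C / Signal: time-resolved FRET, ex 340 nm, em 617 and 671 nm / Evaluation: % inhibition based on acceptor/donor emission ratio / Benchmarks: wells lacking GST-core106 and wells with excess unlabelled core106 / Repeats: singlicate, one well per compound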
Lipid droplet – modulators of hepatic lipid droplet formation. AML12 mouse hepatocytes, oleate lipid droplets, BODIPY imaging. inhibition, % at 6.5 µM. 240,000 compounds, 0.4% hits;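 active = lipid droplet intensity inhibited by at least 50%, with more than 500 cells counted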
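Assay system: AML12 mouse liver cells | Compound dosing: One dose, 6.5 µM compound | Read-out basis: Droplet intensity reduction, % inhibition | Measured by: Fluorescence imaging, 20x objective, two fields per well | Schedule: Overnight treatment with compound plus oleate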
Tb MetRS inh – blocks T. brucei methionyl-tRNA synthetase activity; purified T. brucei MetRS, ATP depletion, Kinase-Glo luminescence; inhibition, % at 11.9 µM; 360,000 compounds, 0.4% hits;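 active = inhibition above a per-plate cutoff of the control wells' mean inhibition plus 3 SD, cut at about 5.5% in these data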;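 also: 0% = DMSO wells median and 100% = median of wells with control inhibitor compound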
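Measured by: Kinase-Glo luciferase luminescence reporting remaining unconsumed ATP. Material: purified T. brucei MetRS enzyme. Doses: 11.9 µM compound single dose, 0.9% DMSO. Medium: HEPES buffer containing pyrophosphatase, BSA, spermine, DTT. Times: 15 min preincubation, 2 h reaction, all 25 °C. Reagent: methionine, ATP and bulk E. coli tRNA.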
NS3 helicase inh – HCV NS3 helicase inhibition; 290,000 compounds, 0.56% hits; NS3 helicase DNA unwinding, Cy5 molecular beacon fluorescence; inhibition, % at 10.9 µM;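 active = inhibition above the mean of all tested compounds plus 3 SD, set per campaign, cut at about 35% in these data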;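 also: 0% = DMSO wells and 100% = thioflavine S control wells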
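test system = hepatitis C virus NS3 helicase domain fragment enzyme | reagent = annealed dual-labelled DNA beacon duplex, ATP-started | times = 1 h at 25 °C | detection = Cy5 fluorescence, 0 and 60 min reads | read-out basis = percent inhibition from t60/t0 fluorescence ratio | control set = DMSO and thioflavine S | replication = one well per compound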
TbMetRS confirm – confirmation of Trypanosoma brucei MetRS inhibitors | T. brucei MetRS enzyme, luminescence (ATP depletion) | inhibition, % at 11.9 µM | shares compounds with Tb MetRS inh | 1,400 compounds, 93% hits; in the data active = inhibition above about 7%
Jurkat tox – Jurkat T cell cytotoxicity for MetRS hits | shares compounds with Tb MetRS inh | Jurkat cells viability, ATP luminescence | inhibition, % at 8.3 µM | 1,400 compounds, 12% hits | AID 624413; in the data active = inhibition above about 15%;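 also: 0% = vehicle and 100% = reference inhibitor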
TbMetRS FP orth – orthogonal test for Trypanosoma brucei MetRS inhibitors. AID 651607. purified T. brucei MetRS, fluorescence polarization. inhibition, % at 11.9 µM. shares compounds with Tb MetRS inh. 1,400 compounds, 44% hits; in the data active = inhibition above about 17%;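 also: 0% = vehicle wells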
Starred values were filed as active, the others as inactive; · = no result shown.

SMILES	HCV core dimer	Lipid droplet	Tb MetRS inh	NS3 helicase inh	TbMetRS confirm	Jurkat tox	TbMetRS FP orth
O=C(CCCSc1nc2ccccc2[nH]1)NCc1ccc(Cl)cc1	-1	18	43*	5	68*	-5	30*
C=CCn1c(SCC(=O)NC2CC2)nc2ccccc2c1=O	·	·	0	·	·	·	·
COc1ccc(CCNC(=O)C(F)(F)F)cc1S(N)(=O)=O	·	·	0	·	·	·	·
Oc1ccc(/C=N/n2c(-c3ccco3)csc2=Nc2cccnc2)c(O)c1	2	0	0	-6	·	·	·
O=C(CN1C(=O)/C(=C2/SC(=S)N(CCS(=O)(=O)O)C2=O)c2ccccc21)Nc1cccc(C(F)(F)F)c1	·	·	42*	·	14*	5	2
CCCCNC(=O)C1C(c2ccc(C(F)(F)F)cc2)=Nc2ccccc2N1C(=O)c1ccc2nc(C)[nH]c2c1 (stereo not drawn)	·	·	0	·	·	·	·
CCc1ccc(-c2csc3ncn(CC(=O)NCc4ccco4)c(=O)c23)cc1	5	-8	0	8	·	·	·
CC(C(=O)Nc1ccc(O)cc1)c1cccc(C(=O)c2ccccc2)c1 (stereo not drawn)	4	-12	22*	-7	30*	19*	31*
O=C1COc2ccc(C(=O)CSc3ccccc3C(=O)O)cc2N1	2	16	0	13	·	·	·
CCOc1ccc2nc(SCC(=O)NC(=O)NCc3ccco3)sc2c1	13	·	-1	24	·	·	·
Cn1c(=O)c2cc(NC(=S)NC3CC3)ccc2n1C/C=C/c1ccccc1	·	·	0	·	·	·	·
COc1ccc(N2CCN(CCCNC(=O)C(=O)c3c(C)[nH]c4ccccc34)CC2)cc1	0	-31	5.9*	-60	18*	-2	8
COc1ccc(C2Nc3cccc4cccc(c34)N2)cc1	-26	-13	0	6	·	·	·
COC(=O)C1CCN(C2=C(NS(=O)(=O)c3ccc(Cl)cc3)C(=O)c3ccccc3C2=O)CC1	-4	4	0	14	·	·	·
O=C(Cc1ccc(Cl)c(Cl)c1)Nc1cccc(S(=O)(=O)N2CCOCC2)c1	-1	-5	59*	-18	76*	0	65*
COc1ccc(NC(=O)c2ccc(-n3cncn3)c([N+](=O)[O-])c2)cc1	1	4	6.2*	-5	22*	1	8
O=C(Cn1c2[n+](c3ccc(C(F)(F)F)cc31)CCCCC2)Nc1ccccc1	-6	-4	28*	-24	35*	-6	17
CC1(C)N([O-])C2=C(c3ccccc3C2=O)[N+](=O)C1(C)C	-8	9	-1	-2	·	·	·
Cc1cn([C@H]2C[C@H](O)[C@@H](CNC(=O)c3ccccn3)O2)c(=O)[nH]c1=O	·	·	-1	·	·	·	·
CC(=O)NS(=O)(=O)c1ccc(NC(=O)/C=C/c2cn(-c3ccccc3)nc2-c2ccccc2)cc1	23	0	51*	-63	49*	-4	42*
C=CCN(CC(=O)Nc1c(C)cccc1CC)C(=O)SCCC	-2	41	1	-2	·	·	·
CCOc1ccc(Cl)cc1CNCCCSc1ncccn1	3	-10	0	-15	·	·	·
Cc1cccc(NC(=O)CCCSc2nc3ccccc3[nH]2)c1	-12	-2	17*	-3	18*	7	6
COc1cc(OC)cc(C(=O)NNC(=O)c2ccc(-n3cncn3)c([N+](=O)[O-])c2)c1	2	·	6.0*	·	31*	3	17*
O=C(CN1C(=O)/C(=C2\SC(=S)N(CCS(=O)(=O)O)C2=O)c2ccccc21)Nc1cccc(Br)c1	-13	9	19*	32	20*	-5	1
CCc1nc2c(OCC(=O)N3CCOCC3)cccn2c1N(C)C(=O)COc1ccccc1	·	·	0	·	·	·	·

Screening results from PubChem.
